A short description of data set [1]: Cytotoxicity against african green monkey Vero cells assessed as reduction in cell viability after 24 to 36 hrs by MTS-based CPE reduction assay. Particulars: chlorocebus sabaeus. The method, boiled down: (§1)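 Noninfected Vero or RD cells exposed to serial compound dilutions under the CPE-assay conditions (37 °C, 24-36 h). Viability measured by MTS/PMS absorbance at 498 nm. CC50 is the concentration causing 50% death of noninfected cells.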
(In general: Tetrazolium assays rely on reduction of a dye to a coloured formazan, in cell work by metabolically active cells.)

Data set [2] relates to Enterovirus A71. Put plainly: Antiviral activity against Human enterovirus 71 infected in monkey African green Vero cells by MTS-based CPE reduction assay. Format: functional, organism-based. The following applies: Enterovirus A, Vero; read-out: EC50. The method, boiled down:
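Vero cells (5 × 10^5) seeded, then given serial compound dilutions plus 100 TCID50 EV71. Incubated at 37 °C for 24-36 h until complete CPE in the virus-infected, compound-free control. Viability read by MTS/PMS at 498 nm. EC50 is the concentration inhibiting virus-induced CPE by 50%. At least three repeats.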

Data set [3] is described as follows: Selectivity index, ratio of CC50 for african green monkey Vero cells to EC50 for Enterovirus 71. The class given is toxicity, cell-based. Particulars: read-out: Ratio CC50/EC50. The method in brief:
(§2)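 Selectivity index is CC50/EC50, both taken from MTS-based CPE reduction assays in the same cell line (Vero or RD).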

For the next data set, the system named is Coxsackievirus B1. Briefly: Antiviral activity against Human coxsackievirus B1 infected in african green monkey Vero cells after 24 to 36 hrs by MTS-based CPE reduction assay. The class given is functional, organism-based. Particulars: Enterovirus B. The method, boiled down:
(§3)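 Vero cells infected with the coxsackievirus B serotype in the presence of serial compound dilutions. CPE reduction read by MTS/PMS absorbance at 498 nm after 24-36 h at 37 °C. EC50 is the concentration giving 50% CPE inhibition. Mean ± standard deviation of at least three independent experiments.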

A further data set relates to Coxsackievirus B2. Briefly: Antiviral activity against Human coxsackievirus B2 infected in african green monkey Vero cells after 24 to 36 hrs by MTS-based CPE reduction assay. Particulars: Enterovirus B. The class given is functional, organism-based. The method in brief: as §3
In data set [4] the test system is Enterovirus A71. Put plainly: Antiviral activity against Enterovirus 71 infected in human RD cells after 24 to 36 hrs by MTS-based CPE reduction assay. Format: functional, organism-based. Particulars: Enterovirus A, RD; read-out: EC50. The method in brief:
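RD cells given serial compound dilutions with EV71. Incubated at 37 °C for 24-36 h until full CPE in the virus control. Viability read by MTS/PMS at 498 nm. EC50 is the concentration giving 50% inhibition of virus-induced CPE. At least three independent experiments.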

The next data set relates to RD. Put plainly: Cytotoxicity against human RD cells assessed as reduction in cell viability after 24 to 36 hrs by MTS-based CPE reduction assay. The class given is functional. The method, boiled down:
as §1

Data set [5] can be described thus: Selectivity index, ratio of CC50 for human RD cells to EC50 for Enterovirus 71. Format: toxicity, cell-based. The following applies: read-out: Ratio CC50/EC50. The method, boiled down: as §2
The subject of a further data set is Coxsackievirus B3. Put plainly: Antiviral activity against Human coxsackievirus B3 infected in african green monkey Vero cells after 24 to 36 hrs by MTS-based CPE reduction assay. The following applies: Enterovirus B. Format: functional, organism-based. The method in brief: as §3
The test system of the next data set is Coxsackievirus B4. Put plainly: Antiviral activity against Human coxsackievirus B4 infected in african green monkey Vero cells by after 24 to 36 hrs MTS-based CPE reduction assay. The class given is functional, organism-based. Particulars: Enterovirus B. The method in brief:
as §3

Another data set has as its system Coxsackievirus B5. Briefly: Antiviral activity against Human coxsackievirus B5 infected in african green monkey Vero cells after 24 to 36 hrs by MTS-based CPE reduction assay. Format: functional, organism-based. The following applies: Enterovirus B. The method in brief:
as §3

The test system of the next data set is Coxsackievirus B6. Put plainly: Antiviral activity against Human coxsackievirus B6 infected in african green monkey Vero cells after 24 to 36 hrs by MTS-based CPE reduction assay. Format: functional, organism-based. The following applies: Enterovirus B. The method in brief:
as §3

The term CC50 denotes the concentration that lowers cell viability or growth by half. The EC50 is the concentration that produces a half-maximal response. On to `CC(C)S(=O)(=O)n1c(N)nc2ccc(/C(=N/O)c3ccccc3)cc21` [ENVIROXIME], for which the CC50 (in data set [1]; in the data set with RD) was more than 223000 nM each time. Besides, the concentration giving a half-maximal response (EC50) with Enterovirus A71 [2] is 150 nM; in the data set with Coxsackievirus B1, 750 nM; in the data set on Coxsackievirus B2 it was 150 nM; with Enterovirus A71 [4], 240 nM; in the data set on Coxsackievirus B3, 2480 nM; with Coxsackievirus B4, more than 186000 nM. Moreover, the EC50 came to 120 nM with Coxsackievirus B5 and 100 nM in the data set with Coxsackievirus B6. The selectivity ratio is more than 1490 in [3] and more than 950 in [5].
`CN(C)c1ccc(C(=O)NNc2c(Br)cccc2Br)cc1`: the CC50 (in [1]; in the data set with RD) was more than 194000 nM in each case. The EC50 stood at 30 nM with Enterovirus A71 [2]; 5 nM in the data set with Coxsackievirus B1; 0.5 nM with Coxsackievirus B2; 70 nM in the data set on Enterovirus A71 [4]; 30 nM in the data set with Coxsackievirus B3; 340 nM in the data set on Coxsackievirus B4. The EC50 worked out at 60 nM in the data set with Coxsackievirus B5 and 20 nM in the data set with Coxsackievirus B6. Also, the selectivity ratio in [3] is more than 6460; in data set [5], more than 2930.
On to `Cc1cccc(C)c1NNC(=O)c1ccc(C(C)(C)C)cc1`, for which the CC50 in data set [1] stood at 166000 nM; in the data set on RD, 188000 nM. Besides, the EC50 is 170 nM with Enterovirus A71 [2]; 1.6 nM in the data set on Coxsackievirus B1; 1.6 nM with Coxsackievirus B2; 420 nM in the data set on Enterovirus A71 [4]; 90 nM in the data set on Coxsackievirus B3; 5620 nM with Coxsackievirus B4. The EC50 turned out to be 3190 nM in the data set on Coxsackievirus B5 and 560 nM with Coxsackievirus B6. In addition, the selectivity ratio in [3] is 978; in data set [5], 454.
On to `Cc1cccc(C)c1NNC(=O)c1ccc(N(C)C)cc1`, for which the CC50 (in [1]; in the data set with RD) was more than 282000 nM in each case. Besides, the EC50 with Enterovirus A71 [2] is 290 nM; in the data set on Enterovirus A71 [4], 690 nM. Besides, the selectivity ratio in data set [3] was more than 974; in data set [5], more than 411.
Consider `CCCc1ccc(C(=O)NNc2c(Br)cccc2Br)cc1`, for which the CC50 (in [1]; with RD) was more than 194000 nM in each case. Also, the EC50 with Enterovirus A71 [2] was determined as 3540 nM; in the data set with Enterovirus A71 [4], 4620 nM. Further, the figures for the selectivity ratio in [3] and in data set [5] were more than 54.8 and more than 42, respectively.
As for `Cc1ccc(C(=O)NNc2c(Cl)cccc2Cl)cc1`, the CC50 (in data set [1]; in the data set on RD) was more than 271000 nM each time. The figures for the EC50 in the data set on Enterovirus A71 [2] and with Enterovirus A71 [4] were 1280 nM and 960 nM, respectively. The selectivity ratio in data set [3] is more than 212; in [5], more than 281.
With `CN(C)c1ccc(C(=O)NNc2c(F)cccc2F)cc1`, the CC50 (in [1]; with RD) was more than 275000 nM each time. The EC50 with Enterovirus A71 [2] stood at 18000 nM; in the data set with Enterovirus A71 [4], 23500 nM. Besides, the selectivity ratio in data set [3] was more than 15.3; in [5] it was more than 11.7.
For `CC(C)(C)c1ccc(C(=O)NNc2c(Br)cccc2Br)cc1`, the CC50 (in data set [1]; in the data set with RD) was more than 188000 nM each time. Also, the EC50 in the data set with Enterovirus A71 [2] turned out to be 80 nM; in the data set with Coxsackievirus B1, 2610 nM; in the data set with Coxsackievirus B2, 1570 nM; with Enterovirus A71 [4], 290 nM; in the data set on Coxsackievirus B3, 870 nM; in the data set with Coxsackievirus B4, 6520 nM. Further, the results for the EC50 in the data set on Coxsackievirus B5 and with Coxsackievirus B6 were 980 nM and 920 nM, respectively. For the same compound, the selectivity ratio is more than 2350 in data set [3] and more than 641 in data set [5].
On to `CCc1ccc(C(=O)NNc2c(C)cccc2C)cc1`, for which the CC50 in data set [1] stood at 135000 nM; in the data set with RD it was 164000 nM. Also, the EC50 in the data set on Enterovirus A71 [2] was found to be 1570 nM; in the data set with Enterovirus A71 [4] it was 2750 nM. The selectivity ratio is 86.2 in data set [3] and 59.7 in data set [5].
As for `CC(C)(C)c1ccc(C(=O)NNc2c(F)cccc2F)cc1`, the CC50 in data set [1] is 150000 nM; in the data set with RD it was 184000 nM. Besides, the 50% effective concentration (EC50) with Enterovirus A71 [2] came to 2190 nM; with Enterovirus A71 [4], 4270 nM. Also, the selectivity ratio is 68.4 in data set [3] and 43 in data set [5].
